Source: PubChem BioAssay AID504383 (The Scripps Research Institute Molecular Screening Center, 2011)
Screen size: about 2,500 compounds; about 1,200 (48%) were called active.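 Rule for the calls: active = mean activation above the low control average plus 3 SD, as set in the primary screen (cut at about 12% in these data); inactive = the rest.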 The set was probably picked from earlier hits. This is one part of the list.

Target: Troponin I, cardiac muscle (Homo sapiens) + Troponin T, cardiac muscle (Homo sapiens) + Troponin C, slow skeletal and cardiac muscles (Homo sapiens) (UniProt P19429+P45379+P63316)
Test: calcium sensitizers of cardiac thin filaments – biochemical, IANBD-TnC fluorescence, triplicate, confirmation (AID 504383);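 note: 0% = DMSO at 0.472 mM calcium and 100% = DMSO at 2.9 mM calcium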
Conditions: IANBD-labeled cardiac RTF, Ca2+ sensitivity fluorescence; at 7.2 µM; stronger effect = higher value; scaled from EC20 to saturating calcium; tested at EC20 calcium, 0.472 mM
Summary of the method: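 material = labelled regulated thin filaments | probe or stimulus = Ca2+ 0.472 mM, EC20 level | dosing = single nominal compound dose of 7.2 µM | schedule = 15 min at 25 °C | signal = fluorescence intensity of labelled filaments | evaluation = fluorescence gain scaled between EC20 and EC100 calcium controls | benchmarks = low control EC20 calcium, high control EC100 calcium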

SMILES | activation
N=c1oc2c3c4c(cc2cc1C(=O)Nc1ccccc1)CCCN4CCC3 | 88.7% (active)
CC(=O)Nc1cc(C(=O)NCc2ccco2)ccc1Sc1ccc(F)cc1 | 69.2% (active)
Cc1[nH]c2ccccc2c1/C=C/c1cc[n+](C)cc1 | 11.9% (active)
CCCCCCCC(=O)Nc1ccc(S(=O)(=O)Nc2nccs2)cc1 | 39.1% (active)
O/C=c1\ccc2cccc3nc(C(F)(F)F)nc1c23 | 5010% (active)
Nc1nc(NCc2ccco2)nc(N2CCCCCC2)c1[N+](=O)[O-] | 6.31% (inactive)
COc1ccccc1NS(=O)(=O)c1cc(NC(=O)CCNC(C)=O)ccc1N1CCCCC1 | 4.68% (inactive)
Cc1ccc(S(=O)(=O)N2CCOCC2)cc1C(=O)N1C(=O)c2cccc(N)c2C1=O | 8.84% (inactive)
CCCNS(=O)(=O)c1ccc2c(c1)n(C)c(=O)n2C | 12.4% (active)
Cc1nc(Cl)c2c(n1)NC1=C(O2)C(=O)CCC1 | 10.5% (inactive)
COc1ccc(C2C(C(=O)c3cccs3)=C(O)C(=O)N2c2nncs2)cc1 (stereo not given) | 20.1% (active)
CCCc1ccc(OCc2ccc(C(=O)NN)o2)c(OC)c1 | 7.64% (inactive)
CC(=O)c1cc(NC(=O)c2ccccc2)c(=O)oc1/C=C/N(C)C | 11.2% (inactive)
O=C(c1cc(-c2cccs2)nn1-c1ccccc1)N1CCN(S(=O)(=O)c2ccccc2)CC1 | 3.27% (inactive)
CC(C)C12CN(C(=O)c3ccccc3[N+](=O)[O-])CC(C(C)C)(CN(C(=O)c3ccccc3[N+](=O)[O-])C1)C2=O | 6.99% (inactive)
COc1ccc(CCC(=O)N2CCc3ccccc32)cc1 | 6.5% (inactive)
O=C(NC(=S)Nc1ccc2oc(=O)ccc2c1)c1ccco1 | 90.7% (active)
CCC(/C=C1\Oc2ccc(OC)cc2N1C)=C\c1sc2ccccc2[n+]1CCCS(=O)(=O)[O-] | 33.2% (active)
Cc1cc(C=C2C(=O)CCCC2=O)c(C)n1-c1ccccc1 | 3.1% (inactive)
CCN(CC)CC(C(=O)N(CC)CC)P(=O)(c1ccccc1)c1ccccc1 (stereo not given) | 6.63% (inactive)
O=C(O)c1cccc2c1C(=O)c1ccc(N3CCCC3)cc1S2(=O)=O | 6.28% (inactive)
COc1ccc(N=C(N)N=C(N)N)c(OC)c1 | 7.88% (inactive)
CCCCCOc1ccc(CN2CCOCC2)cc1Cl | 74.8% (active)
Cc1nn(-c2ccccc2)c(N2CCCC2)c1/C=C1\N=C(c2ccc(OC(C)C)cc2)OC1=O | 9.02% (inactive)

SMILES | activation
O=C(NC(NC(=S)Nc1ccccc1C(=O)O)C(Cl)(Cl)Cl)c1ccco1 (stereo not given) | 5.56% (inactive)
N#Cc1ccc(S(=O)(=O)NC2CCCCNC2=O)cc1 (stereo not given) | 93.6% (active)
CCN(CC)c1ccc(/C=C(/C#N)C(=O)NCc2ccccc2)o1 | 3.76% (inactive)
CCOC(=O)c1c(C#N)c(SCC(=O)Nc2ccc(OC)cc2)nc2c1CN(CC)CC2 | 78.6% (active)
Cc1noc(C)c1NC(=O)N(C)C[C@H]1Oc2c(NS(=O)(=O)c3cccs3)cccc2C(=O)N([C@H](C)CO)C[C@@H]1C | 4.83% (inactive)
CC(O)Cc1cn([C@@H](CCCCN)C(=O)N2CCNCC2)nn1 (stereo not given in full) | 2.6% (inactive)
CCOc1ccc(CCNC(=O)C2CCCN(S(=O)(=O)N3CCOCC3)C2)cc1OCC (stereo not given) | 15.7% (active)
NS(=O)(=O)c1cccc(NC(=O)CCc2ccc(S(=O)(=O)N3CCOCC3)cc2)c1 | 84.4% (active)
CCOC(=O)CCc1c(C)nc(-n2[nH]c(C)c(CCO)c2=O)[nH]c1=O | 6.36% (inactive)
COc1ccc(NC(=O)NS(=O)(=O)c2ccc(C)cc2)cn1 | 7.89% (inactive)
Cc1ccc(NC(=O)CO/N=C/c2ccc(N(C)C)cc2)cc1 | 6.41% (inactive)
CN1/C(=C\C=C2/SC(=S)NC2=O)C(C)(C)c2ccccc21 | 10.1% (inactive)
CC1CCN(c2oc(-c3ccccc3F)nc2C#N)CC1 | 10.8% (inactive)
COc1cc(C(=O)Oc2ccccc2/C=N/NC(=O)c2ccc(Cl)cc2)cc(OC)c1OC | 61.8% (active)
Cc1cc([N+](=O)[O-])nn1CC(=O)Nc1c(C)n(C)n(-c2ccccc2)c1=O | 8.97% (inactive)
CCCCC1=CC2=C(c3ccco3)C(=O)C(C)(OC(=O)c3ccc(OC)cc3)C(=O)C2=CN1CCc1ccccn1 (stereo not given) | 25.8% (active)
CCc1cc[n+](-c2nc3ccccc3nc2[N-]S(=O)(=O)c2ccc(Br)s2)cc1 | -1.89% (inactive)
CC(C)(C)NC(=O)[C@@H]1CN(Cc2cccnc2)CCN1C[C@@H](O)C[C@@H](Cc1ccccc1)C(=O)N[C@H]1c2ccccc2C[C@H]1O | 158% (active)
COc1ccccc1NS(=O)(=O)c1cc([N+](=O)[O-])ccc1N/N=C/c1c(C)[nH]c2ccccc12 | 27.9% (active)
Cc1cccc(N2C(=O)c3cccc4c(N(C)CCO)ccc(c34)C2=O)c1 | 6.7% (inactive)
O=C(NCCN1CCOCC1)c1ccccc1N1C(=O)[C@@H]2Cc3c([nH]c4ccccc34)C(c3ccc(F)cc3)N2C1=O (stereo not given in full) | 4.51% (inactive)
O=C(NC1CCCCC1)c1ccccc1NC(=S)NC(=O)C1CCC1 | 24.5% (active)
CCOC(=O)/C(=C/C=C1\Sc2ccccc2N1CC)C(C)=O | 190% (active)
CC(C)c1ccc(OCC(=O)NC(Cc2c[nH]c3ccccc23)C(=O)O)cc1 (stereo not given) | 4.54% (inactive)

SMILES | activation
N#C/C(=C\c1ccc(N2CCCCC2)o1)C(=O)Nc1cccc(Br)c1 | 5.9% (inactive)
Cc1ccc(C(=O)NNC(=O)CSc2nnc(-c3ccncc3)n2-c2ccc(C)cc2)cc1 | 7.51% (inactive)
CCN1CC=C2C(C#N)=C(N)C(C#N)(C#N)[C@H](c3ccoc3)[C@H]2C1 | -0.65% (inactive)
CC1(C)CC(=O)C=C(Nc2ccccc2N)C1 | 31.4% (active)
O=C1NC2=C(C(=O)CCC2)C(c2ccccc2Cl)N1 (stereo not given) | 10.3% (inactive)
CN1CCN(c2nc3c(c(=O)n(C)c(=O)n3C)n2Cc2ccccc2F)CC1 | 5.62% (inactive)
NC(=O)CC(NC(=O)c1ccc(Br)cc1)c1ccc(N2CCN(c3ccc(F)cc3)CC2)c([N+](=O)[O-])c1 (stereo not given) | 42.4% (active)
COc1ccc(S(=O)(=O)N2CCC(C(=O)NC(C)CCc3ccccc3)CC2)cc1 (stereo not given) | 11.2% (inactive)
O=C1c2ccccc2C(Nc2cccnc2)N1Cc1ccccc1Cl (stereo not given) | 54.5% (active)
O=C1CCC(=O)N(O)CCCCCNC(=O)CCC(=O)N(O)CCCCNC(=O)CCC(=O)N(O)CCCCCN1 | 1.89% (inactive)
CCOCCCn1c(=NC(=O)c2cccs2)c(C#N)cc2c(=O)n3cccc(C)c3nc21 | 19% (active)
COc1ccc(C(=O)Nc2ccccc2-c2ccccc2)cc1Cl | 11% (inactive)
CCN(CC)c1ccc2c(c1)OC(N)=C(C#N)C2c1cccnc1 (stereo not given) | 15.4% (active)
Cc1ccccc1NS(=O)(=O)c1ccc(OCC(=O)N2CCCCC2)cc1 | 6.33% (inactive)
CN1/C(=C\C=C2/SC(=S)N(CC(=O)O)C2=O)C(C)(C)c2ccccc21 | 7.05% (inactive)
COc1ccc(C2=NS(=O)(=O)N(C)C(C(=O)NC3CCCC3)=C2)cc1 | -1.79% (inactive)
Cc1ccc(NC(=O)O/N=C/c2ccc(F)cc2)cc1 | 8.78% (inactive)
COc1cc(/C=C2\SC(=O)NC2=O)ccc1Oc1ccc([N+](=O)[O-])cn1 | 81% (active)
COc1cc(CCCN2C(=S)NC[C@@H]2CC2CCCCC2)cc(OC)c1OC | 88.2% (active)
CC(=O)NCC(O)c1ccc([N+](=O)[O-])cc1 (stereo not given) | 7.74% (inactive)
Cc1ccc(NS(=O)(=O)c2ccc(C(=O)N3CCN(c4ncccn4)CC3)cc2)cc1 | 3.55% (inactive)
CCCOc1ccc(C2C(C(=O)/C=C/c3ccco3)=C(O)C(=O)N2CCN2CCOCC2)cc1OC (stereo not given) | 14% (active)
CCN1C/C(=C/c2ccc(N3CCOCC3)cc2)C(=O)/C(=C/c2ccc(N3CCOCC3)cc2)C1 | 4.14% (inactive)
Cc1ccc2c(CN3CCCc4ccccc43)cc(=O)oc2c1C | -0.53% (inactive)

SMILES | activation
O=S(=O)(/N=C(/Nc1nc2ccccc2s1)c1ccccc1)c1ccc(F)cc1 | 11.4% (inactive)
CCc1ccc(C(=O)NNc2ccccc2F)cc1 | 7.76% (inactive)
Oc1sc(C=Nc2ccccc2)c2ccccc12 | 12.9% (active)
COCCn1c(SCC(=O)Nc2ccc(NC(=O)c3ccco3)c(OC)c2)nc2ccccc2c1=O | 14.4% (active)
CCOc1ccc(C(=O)NC2CCN(C(=O)Nc3ccccc3OC)CC2)cc1 | 2.1% (inactive)
CCc1ccc(C(C)NC(=O)c2ncn[nH]2)cc1 (stereo not given) | 17.2% (active)
Cc1ccc2nc(/C(C#N)=C\c3ccc(N4CCOCC4)o3)[nH]c2c1 | 44.2% (active)
COc1ccc(OC)c(/C=N/N=C(\N)c2nonc2N)c1 | 18.5% (active)
CCOC(=O)C(C(=O)Nc1cccc(C)n1)C1CCCCC1 (stereo not given) | 7.01% (inactive)
CC1=Nc2ccccc2/C1=C/c1sc(=S)n(-c2cccc(C(=O)O)c2)c1O | 13.1% (active)
COc1ccc(C2=NN(C(=O)COC(=O)c3ccc(NC(=O)CC#N)cc3)C(c3ccco3)C2)cc1 (stereo not given) | 14.7% (active)
CN(Cc1ccccc1)C(=O)N1CCOCC1 | 12.1% (active)
Cc1c2ccccc2nc2c(F)c(N(C)C)c(F)c(F)c12 | 19.2% (active)
COc1ccc(CCNC(=O)COC(=O)c2cc(=O)[nH]c3ccccc23)cc1 | 93% (active)
COc1ccc(-c2noc(CCC(=O)NCCc3ccccc3)n2)cc1 | 10.9% (inactive)
CCCC(CCC(=O)Nc1ccc(S(N)(=O)=O)cc1)C(=O)O (stereo not given) | 8.1% (inactive)
COc1cccc(CN2CCNC(=O)C2CC(=O)N(C)Cc2cnccn2)c1OC (stereo not given) | 7.66% (inactive)
Cc1ccc(C2NC(=O)c3c(sc4c3CCN(C)C4)N2)s1 (stereo not given) | 5.94% (inactive)
CN1CCN(CCOc2ccc(Cc3ccccc3)cc2)CC1 | 9.76% (inactive)
COc1ccc2ccccc2c1C(O)c1nccn1C (stereo not given) | 58% (active)
COc1cccc(OC)c1C(=O)NNC(=O)c1ccccc1-n1cccc1 | -0.16% (inactive)
COc1ccc(-c2cc(C(F)(F)F)c3c(N)c(C(=O)NCCSC)sc3n2)cc1 | 5.88% (inactive)
CN1CCS/C1=C\C=C1/SC(=S)N(CC(=O)O)C1=O | 12.1% (active)
